Structures are written as SMILES. Several values for one entry are separate records, joined by “and”; a condition that tells them apart may be missing. Equal values may be shown once. Activity calls are given as the source filed them.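 The calls were made as follows: active = compounds whose fitted dose for half their peak growth loss is at most twice the top usable dose; inconclusive = flat curve with moderate growth loss, or a poor fit; inactive = the rest.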

The test system of one experiment is Candida glabrata growth in glucose medium, OD600, 48 h. Put plainly: C. glabrata growth inhibition on glucose, dose response, glucose medium, OD600, powder samples, set 3 (AID 623967).
Conditions: not given
A digest of the protocol:
(§1)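 System: Candida glabrata yeast cells, whole-organism growth assay. Times: 48 h at 30 °C without shaking. Signal: optical density at 600 nm. Evaluation: growth inhibition from reduced OD600.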
Consider `CC1/C=C/C=C\C=C\C=C\C=C\C=C\C=C\C(O[C@H]2OC(C)C(O)C(N)C2O)CC2OC(O)(CC(O)CC(O)C(O)CCC(O)CC(O)CC(=O)OC(C)C(C)C1O)CC(O)C2C(=O)O` (stereo partly drawn), for which the AC50 (in general, the midpoint of the concentration-response curve, whichever way the signal moves) was 1220 nM.

System in the next experiment: not listed separately
The description is as above. The conditions noted are these: Candida glabrata growth in glucose medium, OD600, 48 h; at 3 µM (top of the series). In short, it runs like this:
as §1
Regarding `CCOC(=O)N1C(=O)C2(CCCCC2)N(c2ccc(F)cc2)C1=S`, the activity change, negative = inhibition is -12.7% (inactive).

As for `CCOC(=O)N1C(=O)C2(CCCCC2)N(c2ccc(C#N)cc2)C1=S`, the activity change, negative = inhibition is -6.49% (inactive).

In the case of `CCOC(=O)N1C(=O)C2(CCCCC2)N(c2ccccc2)C1=S`, the activity change, negative = inhibition was -11.4% (inactive).

With `CCOC(=O)N1C(=O)C2(CCCCC2)N(c2cccc(C)c2)C1=S`, the activity change, negative = inhibition was -8.41% (inactive).

As to `C/C=C/[C@@H]1[C@H]2C[C@@H](C)CC[C@@H]2C(C)=C[C@H]1C(=O)c1c(O)c(-c2ccc(O)cc2)c[nH]c1=O`, the activity change, negative = inhibition is -1.31% (inactive).

For `CCOC(=O)N1C(=O)C2(CCCCC2)N(c2ccc(Cl)cc2)C1=S`, the activity change, negative = inhibition was -9.79% (inactive).

In the case of `CCOC(=O)N1C(=O)C2(CCCCC2)N(c2ccc(C)cc2)C1=S`, the activity change, negative = inhibition was -11.3% (inactive) and -13.1% (inactive).

The values are drawn from PubChem BioAssay AID623967 (Broad Institute, 2012).
